In ChEMBL document CHEMBL1126843, “Non-amine based analogues of lavendustin A as protein-tyrosine kinase inhibitors” (J Med Chem, 1993) one finds IC50 data, which are given here for seven compounds.

Each structure is given as a SMILES string.

Test [1] addresses Tyrosine-protein kinase Lck (Homo sapiens, UniProt P06239). Briefly: Inhibition of p56lck autophosphorylation. In kind it is functional.
Test [2] is described as follows: (§1) Inhibition of c-erb B-2/HER2/neu receptor. Format: functional. The method, boiled down:
(§2)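 HER2/neu immunoprecipitated from SK-BR-3 breast cancer cells (1-2 × 10^6 cells per assay) on plates coated with goat anti-mouse Ig and anti-HER2 mAb (20 μg/mL), blocked with gelatin/glycine. Lysates bound overnight on ice, then washed. Kinase reaction in 25 mM HEPES pH 7.2, 3 mM MnCl2, 20 mM MgCl2, 0.1% NP-40 and 1 µCi [γ-32P]ATP, 20 min at 25 °C. Products run on 7.5% reducing SDS-PAGE; inhibition calculated from densitometric band densities.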

Test [3] can be described thus: Inhibition of epidermal growth factor receptor (EGFR) autophosphorylation. In kind it is functional.
Test [4] is described as follows: as §1. Put shortly:
as §2

Test [5] can be described thus: Inhibition of epidermal growth factor receptor (EGFR).

Tyrosine-protein kinase Lck, sequence (P06239 whole entry): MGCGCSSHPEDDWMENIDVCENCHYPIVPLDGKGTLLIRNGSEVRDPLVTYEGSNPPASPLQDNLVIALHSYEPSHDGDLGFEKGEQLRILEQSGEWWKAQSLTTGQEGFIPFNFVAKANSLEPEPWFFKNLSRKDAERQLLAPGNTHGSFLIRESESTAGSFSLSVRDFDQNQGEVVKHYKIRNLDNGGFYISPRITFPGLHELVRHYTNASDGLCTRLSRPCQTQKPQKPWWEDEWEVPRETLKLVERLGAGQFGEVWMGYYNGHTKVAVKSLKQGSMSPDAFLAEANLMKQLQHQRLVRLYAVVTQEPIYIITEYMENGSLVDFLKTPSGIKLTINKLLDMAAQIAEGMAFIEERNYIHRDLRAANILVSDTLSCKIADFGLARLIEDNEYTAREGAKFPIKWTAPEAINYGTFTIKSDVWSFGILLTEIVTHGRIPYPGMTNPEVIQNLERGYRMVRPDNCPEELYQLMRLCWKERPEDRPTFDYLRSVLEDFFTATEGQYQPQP

Usually IC50 stands for the concentration needed to halve the response being measured. High values mean weaker potency in that assay, low ones greater potency in that assay. `O=C(O)c1cc(/C=C/c2cc(O)ccc2O)ccc1O`: the IC50 in test [1] amounted to 0.06 µM; in test [2], 0.6 µM; in test [3], 2 µM.

`O=C(O)c1cc(CCc2ccc(O)c(O)c2)ccc1O`: the half-inhibitory concentration (IC50) in test [1] worked out at 1 µM; in test [4], 0.6 µM; in test [5], 12 µM.

With `O=C(O)c1cc(/C=C/c2ccc(O)c(O)c2)ccc1O`, the IC50 came to 0.2 µM in test [2] and 5 µM in test [3].

Consider `O=C(O)c1cc(CCc2cc(O)ccc2O)ccc1O`, for which the figures for the IC50 in test [1], in test [2] and in test [3] were 1 µM, 4 µM and 20 µM, respectively.

Turning to `O=C(O)c1cc(/N=C/c2cc(O)ccc2O)ccc1O`, the IC50 in test [1] was determined as 85 µM; in test [2], 70 µM; in test [3], 9 µM.

For `O=C(O)c1cc(N(Cc2ccccc2O)Cc2cc(O)ccc2O)ccc1O` [LAVENDUSTIN A], the IC50 was determined as 8 µM in test [1], 9 µM in test [2] and 7 µM in test [3].

On to `O=C(O)c1cc(NCc2cc(O)ccc2O)ccc1O` [LAVENDUSTIN C], for which the IC50 in test [1] was 10 µM; in test [2], 0.9 µM; in test [3], 4 µM.
